According to ChEMBL document CHEMBL1165856, “Naftifine-analogues as anti-Trypanosoma cruzi agents” (Eur J Med Chem, 2010):
≈ marks a conversion by molar mass, not a printed value. Where “and” joins values, the source holds several entries; their conditions need not be identical. Identical values can stand only once.

Experiments:
[1] = Cytotoxicity against mouse J774 cells after 48 hrs by MTT assay; assay type: cell-based; conditions: read-out: ID50
How it was run: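 J-774 macrophages were seeded at 1 × 10⁵ cells/well in RPMI 1640 with 20% heat-inactivated FCS and left to attach for 48 h at 37 °C in 5% CO₂. Cells were then exposed to compounds for 48 h. MTT was added at 0.4 mg/mL final, formazan was dissolved in DMSO, and A595 was read. ID50 is the concentration cutting control absorbance by 50%, averaged over three experiments.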

[2] = system: Candida tropicalis; assay: Antifungal activity against Candida tropicalis C 131 2000 after 48 hrs; assay type: functional
How it was run: (§1)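 CLSI M27-A2 broth microdilution in RPMI 1640 buffered to pH 7.0 with MOPS. Inoculum is 10³ CFU/mL from Sabouraud-grown yeasts. Compound is two-fold serially diluted, final DMSO ≤1%. Incubated at 35 °C in a moist, dark chamber and read visually at 48 h. MIC is the lowest concentration giving total growth inhibition.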

[3] = system: Nannizzia gypsea; assay: Antifungal activity against Microsporum gypseum C 115 after 48 hrs; assay type: functional; conditions: C 115, 48 h
How it was run: (§2)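 Dermatophytes were tested by CLSI M38-A microdilution in MOPS-buffered RPMI 1640 at pH 7.0. Inoculum is 10³ CFU/mL, with two-fold serial compound dilutions and final DMSO ≤1%. Trays are kept at 28–30 °C in a moist, dark chamber. MIC is the lowest concentration with total growth inhibition, read visually when control growth allows.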

[4] = system: Aspergillus flavus; assay: Antifungal activity against Aspergillus flavus ATCC 9170 after 48 hrs; assay type: functional; conditions: ATCC 9170, 48 h
How it was run: (§3)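 Aspergillus spp. were tested by CLSI M38-A broth microdilution in RPMI 1640 with MOPS at pH 7.0. Spore inoculum is 10³ CFU/mL, with two-fold compound dilutions and final DMSO ≤1%. Incubated at 35 °C in a moist, dark chamber. MIC is read visually as total growth inhibition, at a time set by growth of the control fungus.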

[5] = system: Trichophyton mentagrophytes; assay: Antifungal activity against Trichophyton mentagrophytes ATCC 9972 after 48 hrs; assay type: functional; conditions: ATCC 9972, 48 h; how it was run: as §2
[6] = system: Cryptococcus neoformans; assay: Antifungal activity against Cryptococcus neoformans ATCC 32264 after 48 hrs; assay type: functional; how it was run: as §1
[7] = system: Aspergillus niger; assay: Antifungal activity against Aspergillus niger ATCC 9029 after 48 hrs; assay type: functional; conditions: ATCC 9029, 48 h; how it was run: as §3
[8] = system: Trypanosoma cruzi; assay: Antitrypanosomal activity against Trypanosoma cruzi Tulahuen 2; assay type: functional; conditions: read-out: ID50 (the source's name)
How it was run: (§4)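 Epimastigotes were grown at 28 °C in BHI-tryptose with 5% FBS. Stationary-phase parasites are inoculated at 8 × 10⁶ cells/mL into medium containing increasing drug concentrations from DMSO stock (final DMSO ≤0.4%; vehicle control). Growth is followed by A600. ID50 is the concentration that halves the day-5 absorbance ratio relative to control.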

[9] = system: Aspergillus fumigatus; assay: Antifungal activity against Aspergillus fumigatus ATCC 26934 after 48 hrs; assay type: functional; conditions: ATCC 26934, 48 h; how it was run: as §3
[10] = Selectivity index, ratio of ID50 for mouse J774 cells to ID50 for Trypanosoma cruzi Tulahuen 2; assay type: toxicity, cell-based; conditions: J774 cells versus Trypanosoma cruzi Tulahuen 2
How it was run: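 Selectivity index is the ID50 in J-774 macrophages (48 h MTT) divided by the ID50 against Tulahuen 2 epimastigotes (day-5 A600 growth).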

[11] = system: Saccharomyces cerevisiae; assay: Antifungal activity against Saccharomyces cerevisiae ATCC 9763 after 48 hrs; assay type: functional; conditions: ATCC 9763, 48 h; how it was run: as §1
[12] = system: Candida albicans; assay: Antifungal activity against Candida albicans ATCC 10231 after 48 hrs; assay type: functional; conditions: ATCC 10231, 48 h; how it was run: as §1
[13] = system: Trichophyton rubrum; assay: Antifungal activity against Trichophyton rubrum C 113 after 48 hrs; assay type: functional; conditions: C 113, 48 h; how it was run: as §2
[14] = system: Trypanosoma cruzi; assay: Antitrypanosomal activity against Trypanosoma cruzi CL Brener; assay type: functional; conditions: read-out: ID50 (the source's name); how it was run: as §4
[15] = Candida tropicalis, C 131 2000, 48 h, read-out: MIC

For `COc1nn(CCOCCN2CCN(C/C=C/c3ccccc3)CC2)c2ccc([N+](=O)[O-])cc12`, the CC50 at 48 h [1] was < 100 µM, the MIC [2] was 125 µg/mL (≈ 268 µM) and the MIC [2, 15] was 125 µg/mL (≈ 268 µM). For the same molecule, the MFC [3] was 125 µg/mL (≈ 268 µM), the MIC [3] was 62.5 µg/mL (≈ 134 µM) and the MIC [4] was > 250 µg/mL. For the same molecule, the MFC [5] was 125 µg/mL (≈ 268 µM), the MIC [5] was 62.5 µg/mL (≈ 134 µM) and the MFC ([6]; Cryptococcus neoformans, ATCC 32264, 48 h) was 62.5 µg/mL (≈ 134 µM). For the same molecule, the MIC ([6]; Cryptococcus neoformans, ATCC 32264, 48 h, read-out: MIC) was 62.5 µg/mL (≈ 134 µM), the MIC [7] was > 250 µg/mL and the IC50 [8] was 3.8 µM. For the same molecule, the MIC [9] was > 250 µg/mL, the selectivity ratio [10] was < 26.3 and the MFC [11] was 62.5 µg/mL (≈ 134 µM). The MIC [11] was 62.5 µg/mL (≈ 134 µM), the MFC [12] was 125 µg/mL (≈ 268 µM) and the MIC [12] was 125 µg/mL (≈ 268 µM). It also gave an MFC [13] of 125 µg/mL (≈ 268 µM), an MIC [13] of 62.5 µg/mL (≈ 134 µM) and an IC50 [14] of 7.9 µM.
For `O=[N+]([O-])c1ccc2c(c1)c(OCc1ccccc1)nn2CCCCCN1CCN(C/C=C/c2ccccc2)CC1`, the CC50 at 48 h [1] was < 100 µM, the MIC [2, 15] was > 250 µg/mL and the MFC [3] was 125 µg/mL (≈ 232 µM). The MIC [3] was 62.5 µg/mL (≈ 116 µM), the MIC [4] was > 250 µg/mL and the MFC [5] was 125 µg/mL (≈ 232 µM). The MIC [5] was 62.5 µg/mL (≈ 116 µM), the MIC [6] was 62.5 µg/mL and 31.2 µg/mL and the MIC [7] was > 250 µg/mL. For the same molecule, the IC50 [8] was 10.6 µM, the MIC [9] was > 250 µg/mL and the selectivity ratio [10] was < 9.4. The MIC [11] was > 250 µg/mL, the MIC [12] was > 250 µg/mL and the MFC [13] was 125 µg/mL (≈ 232 µM). For the same molecule, the MIC [13] was 62.5 µg/mL (≈ 116 µM) and the IC50 [14] was 4.5 µM.
With `CN(C/C=C/c1ccccc1)Cc1ccc2no[n+]([O-])c2c1` the CC50 at 48 h [1] was < 100 µM, the IC50 [8] was 22.6 µM and the selectivity ratio [10] was < 4.4. The IC50 [14] was 16.9 µM.
